Legend:
Cannabinoid receptor 2 = Cannabinoid receptor 2 (Homo sapiens, UniProt P34972); assay: Displacement of [3H]CP55940 from human CB2 receptor expressed in CHOK1 cells after 1 hr by liquid scintillation counting analysis; assay type: cell-based, CHO-K1
Summary of the method: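 Membranes from butyrate-treated (5 mM, 24 h) CHO-K1 cells stably expressing human CB2, incubated with 0.3 nM [3H]CP55940 and increasing ligand concentrations, 60 min, 30 °C, pH 7.4 Tris buffer with 0.1% fatty acid-free BSA and 1% DMSO; nonspecific binding with 10 μM CP55940; filtration, scintillation counting; tested in triplicate.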

Cannabinoid receptor 1 = Cannabinoid receptor 1 (Homo sapiens, UniProt P21554); assay: Displacement of [3H]CP55940 from human CB1 receptor expressed in CHOK1 cells after 1 hr by liquid scintillation counting analysis; assay type: cell-based, CHO-K1
Sequence of Cannabinoid receptor 1 (P21554 whole entry): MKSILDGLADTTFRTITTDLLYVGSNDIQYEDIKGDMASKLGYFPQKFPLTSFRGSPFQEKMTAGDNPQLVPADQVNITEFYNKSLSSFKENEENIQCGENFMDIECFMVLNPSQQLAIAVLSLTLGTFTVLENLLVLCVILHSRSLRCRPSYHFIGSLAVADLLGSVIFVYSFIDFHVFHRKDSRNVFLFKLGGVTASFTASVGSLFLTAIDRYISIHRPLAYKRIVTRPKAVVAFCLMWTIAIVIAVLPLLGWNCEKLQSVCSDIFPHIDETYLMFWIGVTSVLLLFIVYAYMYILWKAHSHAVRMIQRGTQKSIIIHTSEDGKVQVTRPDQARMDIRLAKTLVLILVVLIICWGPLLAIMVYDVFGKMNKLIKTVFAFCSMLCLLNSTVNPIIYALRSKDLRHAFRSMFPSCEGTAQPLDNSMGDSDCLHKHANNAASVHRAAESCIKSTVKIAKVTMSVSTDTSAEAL

Liver microsome = assay: Clearance in rat liver microsomes at 2 uM by LC-MS/MS analysis; assay type: ADME
Summary of the method: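 Rat liver microsomes at 0.5 mg/mL were incubated with 2 μM compound (final) and an NADPH-regenerating system. Aliquots were taken at 1, 3, 6, 9, 15, 25, 35 and 45 min and quenched in acetonitrile containing internal standard. Depletion was measured by LC-MS/MS. Clmic = −slope × 1000 / protein concentration (mg/mL), not corrected for microsomal protein binding.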

Sequence of Cannabinoid receptor 2 (P34972 whole entry): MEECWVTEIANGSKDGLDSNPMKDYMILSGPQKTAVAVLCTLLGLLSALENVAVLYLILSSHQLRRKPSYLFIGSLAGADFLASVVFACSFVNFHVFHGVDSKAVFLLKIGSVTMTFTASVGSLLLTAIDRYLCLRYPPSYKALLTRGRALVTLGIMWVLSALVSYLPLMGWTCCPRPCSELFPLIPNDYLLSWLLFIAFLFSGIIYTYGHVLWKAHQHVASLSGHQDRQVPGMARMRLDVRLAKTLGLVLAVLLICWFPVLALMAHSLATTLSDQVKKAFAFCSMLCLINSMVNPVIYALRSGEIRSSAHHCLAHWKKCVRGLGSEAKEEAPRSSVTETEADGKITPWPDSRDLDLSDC

Compound | Ki (Cannabinoid receptor 2) [µM] | Ki (Cannabinoid receptor 1) [µM] | CLH (Liver microsome) [µL/min/mg] | IC50 (Cannabinoid receptor 2) [µM] | IC50 (Cannabinoid receptor 1) [µM]
O=C(N[C@@H]1CCCC[C@H]1O)c1cnc(OCc2ncccn2)c(-c2ccc(Cl)cc2)c1 | > 10 | 0.0516 | 12 | – | –
O=C(N[C@@H]1CCCC[C@@H]1O)c1cnc(OCC2CC2)c(-c2ccc(Cl)cc2)c1 | > 5 | 0.186 | 163 | – | –
O=C(N[C@@H]1CCCC[C@H]1O)c1cnc(OCc2cccnc2)c(-c2ccc(Cl)cc2)c1 | > 10 | 0.0235 | 374 | – | –
NS(=O)(=O)c1ccc(-c2cc(C(=O)N[C@@H]3CCCC[C@H]3O)cnc2OCC2CC2)cc1 | > 10 | > 10 | – | – | –
O=C(NN1CCCCC1)c1cnc(OCC2CC2)c(-c2ccc(Cl)cc2)c1 | > 10 | 0.563 | – | – | –
O=C(N[C@@H]1CCCC[C@H]1O)c1cnc(OCC2CC2)c(-c2cccc(Cl)c2)c1 | > 5 | 0.129 | – | – | –
O=C(N[C@H]1CCCC[C@H]1O)c1cnc(OCC2CC2)c(-c2ccc(Cl)cc2)c1 | > 7 | 0.104 | 111 | – | –
CCCCOc1ncc(C(=O)N[C@@H]2CCCC[C@H]2O)cc1-c1ccc(Cl)cc1 | > 10 | 0.0438 | 101 | – | –
O=C(N[C@@H]1CCCC[C@H]1O)c1cnc(OCc2ccccn2)c(-c2ccc(Cl)cc2)c1 | > 10 | 0.139 | 44 | – | –
O=C(N[C@@H]1CCCC[C@H]1O)c1cnc(OCC2CC2)c(-c2ccc(F)cc2)c1 | > 10 | 0.0428 | 37 | – | –
CC(C)Oc1ncc(C(=O)N[C@@H]2CCCC[C@H]2O)cc1-c1ccc(Cl)cc1 | > 10 | 1.07 | – | – | –
O=C(N[C@@H]1CCCC[C@H]1O)c1cnc(OC2CCCC2)c(-c2cc(C(F)(F)F)ccc2Cl)c1 | – | – | 367 | 2.39 | 0.395
O=C(O)c1ccc(-c2cc(C(=O)N[C@@H]3CCCC[C@H]3O)cnc2OCC2CC2)cc1 | > 10 | > 10 | – | – | –
O=C(N[C@@H]1CCCC[C@H]1O)c1cnc(OCC2CC2)c(-c2ccc(Cl)cc2Cl)c1 | > 5 | 0.122 | – | – | –
Cc1c(C(=O)N[C@@H]2CCCC[C@H]2O)cc(-c2cc(C(F)(F)F)ccc2Cl)n1CC1CCCCC1 | – | – | 1323 | > 5 | 0.0095
O=C(N[C@@H]1CCCC[C@H]1O)c1cnc(OCC2CC2)c(-c2ccc(Cl)cc2)n1 | 0.801 | 0.0258 | – | – | –
CS(=O)(=O)Nc1ccc(-c2cc(C(=O)N[C@@H]3CCCC[C@H]3O)cnc2OCC2CC2)cc1 | > 10 | 1.9 | – | – | –
O=C(N[C@@H]1CCCC[C@H]1O)c1cnc(OC2CCCC2)c(-c2ccc(Cl)cc2)c1 | > 10 | 0.374 | – | – | –
O=C(N[C@@H]1CCCC[C@H]1O)c1cc(-c2ccc(Cl)cc2)c(OCC2CC2)cn1 | 1.53 | > 7 | – | – | –
COc1ccc(-c2cc(C(=O)N[C@@H]3CCCC[C@H]3O)cnc2OCC2CC2)cc1 | > 10 | 0.0664 | – | – | –
O=C(N[C@@H]1CCCC[C@H]1O)c1cnc(OCC2CC2)c(-c2ccc(C(F)(F)F)cc2)c1 | > 10 | 0.0185 | – | – | –
O=C(N[C@@H]1CCCC[C@H]1O)c1ccc(OCC2CC2)c(-c2ccc(Cl)cc2)n1 | 0.863 | 1.83 | – | – | –
O=C(N[C@@H]1CCCC[C@H]1O)c1cnc(OCC2CC2)c(-c2ccc(Cl)c(Cl)c2)c1 | 1.26 | 0.305 | – | – | –
O=C(N[C@@H]1CCCC[C@H]1O)c1cc(-c2ccc(Cl)cc2)c(OCC2CC2)nn1 | > 3 | > 5 | – | – | –
O=C(N[C@H]1CCCC[C@@H]1O)c1cnc(OCC2CC2)c(-c2ccc(Cl)cc2)c1 | 2.64 | 0.247 | – | – | –
N#Cc1ccc(-c2cc(C(=O)N[C@@H]3CCCC[C@H]3O)cnc2OCC2CC2)cc1 | > 10 | 0.0236 | – | – | –
NC(=O)c1ccc(-c2cc(C(=O)N[C@@H]3CCCC[C@H]3O)cnc2OCC2CC2)cc1 | > 10 | > 8 | – | – | –
O=C(N[C@@H]1CCCC[C@H]1O)c1cnc(OCC2CC2)c(-c2ccccc2Cl)c1 | > 10 | 0.19 | – | – | –
